Source: ChEMBL document CHEMBL1240461, “Regioselective synthesis and molecular modeling study of vasorelaxant active 7,9-dioxa-1,2-diaza-spiro[4.5]dec-2-ene-6,10-diones” (Eur J Med Chem, 2010)

tested on: Aorta; assay: Vasorelaxant activity in Wistar rat thoracic aortic ring assessed as inhibition of norepinephrine hydrochloride-induced contraction; assay type: functional, tissue-based
In short: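 Isolated thoracic aortic rings from male Wistar rats, stabilised at 2 g resting tension for 2 h. Controls used DMSO alone at matching concentrations. IC50 is the concentration giving 50% reduction of maximal norepinephrine contracture, from a best-fit line.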

| SMILES | IC50 [µM] |
| --- | --- |
| CC1(C)OC(=O)C2(C(=O)O1)C(c1ccc(Cl)cc1)C(c1ccccc1)=NN2c1ccccc1 (stereo unspecified) | 590 |
| CC1(C)OC(=O)C2(C(=O)O1)C(c1ccc(Cl)cc1)C(c1ccccc1)=NN2c1cccc(Cl)c1 (stereo unspecified) | 448 |
| CC1(C)OC(=O)C2(C(=O)O1)C(c1ccc(F)cc1)C(c1ccccc1)=NN2c1ccccc1 (stereo unspecified) | 1470 |
| CC1(C)OC(=O)C2(C(=O)O1)C(c1ccc(F)cc1)C(c1ccccc1)=NN2c1cccc(Cl)c1 (stereo unspecified) | 643 |
| COc1ccc(C2C(c3ccccc3)=NN(c3ccccc3)C23C(=O)OC(C)(C)OC3=O)cc1 (stereo unspecified) | 500 |
| COc1ccc(C2C(c3ccccc3)=NN(c3cccc(Cl)c3)C23C(=O)OC(C)(C)OC3=O)cc1 (stereo unspecified) | 325 |
| CN(C)c1ccc(C2C(c3ccccc3)=NN(c3cccc(Cl)c3)C23C(=O)OC(C)(C)OC3=O)cc1 (stereo unspecified) | 430 |
| CC1(C)OC(=O)C2(C(=O)O1)C(c1cccs1)C(c1ccccc1)=NN2c1ccccc1 (stereo unspecified) | 585 |
| CC1(C)OC(=O)C2(C(=O)O1)C(c1cccs1)C(c1ccccc1)=NN2c1cccc(Cl)c1 (stereo unspecified) | 321 |
| Cc1ccc(C2C(c3ccccc3)=NN(c3ccccc3)C23C(=O)OC(C)(C)OC3=O)o1 (stereo unspecified) | 719 |
| Cc1ccc(C2C(c3ccccc3)=NN(c3cccc(Cl)c3)C23C(=O)OC(C)(C)OC3=O)o1 (stereo unspecified) | 729 |
